Measured values reported in ChEMBL document CHEMBL4038284, “Synthesis of novel quinoline-based 4,5-dihydro-1H-pyrazoles as potential anticancer, antifungal, antibacterial and antiprotozoal agents” (Eur J Med Chem, 2017).
Converted amounts (≈) assume the structure as drawn.

How the values were obtained:
Klebsiella pneumoniae [1] = experiment: Antibacterial activity against ESBL positive Klebsiella pneumoniae ATCC 700603 after 24 hrs by resazurin dye based microdilution assay; assay type: functional; conditions: Klebsiella pneumoniae, 700603, 24 h
Procedure, shortened: (§1)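 MIC taken as the lowest concentration giving visible inhibition and/or by resazurin (1 mg/mL). Gentamicin was the control. Run in duplicate, repeated at least three times.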

Klebsiella pneumoniae [2] = experiment: Antibacterial activity against carbapenemase positive Klebsiella pneumoniae BAA 1705 after 24 hrs by resazurin dye based microdilution assay; assay type: functional; conditions: BAA 1705, 24 h; procedure, shortened: as §1
Leishmania panamensis = experiment: Antileshmanial activity against EpiR/GFP fused Leishmania panamensis MHOM/CO/87/UA140 intracellular amastigotes infected in human […] cells after 72 hrs by flow cytometric method; assay type: functional, cell-based; conditions: MHOM/CO/87/UA140, 72 h
Procedure, shortened: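 PMA-treated U-937 cells (3 × 10^5 cells/mL) infected with stationary-phase GFP L. panamensis promastigotes (15:1), 3 h at 34 °C, then washed. After 24 h, compounds added at 50, 12.5, 3.125 and 0.78 µg/mL for 72 h at 37 °C. EC50 by Probit; triplicate, two experiments.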

Candida albicans [3] = experiment: Antifungal activity against Candida albicans ATCC 10231 incubated for 48 hrs under dark condition by broth microdilution method; assay type: functional; conditions: ATCC 10231, 48 h
Procedure, shortened: (§2)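 CLSI M27-A3 broth microdilution in RPMI-1640, DMSO ≤1%, compounds at 250-0.98 µg/mL final. Inoculum 1-5 × 10^3 CFU/mL. Incubated 48 h at 30 °C in a moist dark chamber, read at OD405. MIC80 and MIC50 taken from % inhibition dose-response curves (mean ± SEM, triplicate). Amphotericin B was the positive control.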

Cryptococcus neoformans [4] = experiment: Antifungal activity against Cryptococcus neoformans ATCC 32264 incubated for 48 hrs under dark condition by broth microdilution method; assay type: functional; conditions: ATCC 32264, 48 h; procedure, shortened: as §2
Candida albicans [5] = experiment: Growth inhibition of Candida albicans ATCC 10231 at 250 ug/ml incubated for 48 hrs under dark condition by broth microdilution method relative to control; assay type: functional; conditions: ATCC 10231, 48 h, read-out: GI
Procedure, shortened: (§3)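 CLSI M27-A3 broth microdilution in RPMI-1640, DMSO ≤1%. Inoculum 1-5 × 10^3 CFU/mL. Incubated 48 h at 30 °C, dark. % inhibition = 100 − (OD405 test − sterility control)/(OD405 growth control − sterility control), with growth and sterility control wells. Triplicate.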

Candida albicans [6] = experiment: Growth inhibition of Candida albicans ATCC 10231 at 125 ug/ml incubated for 48 hrs under dark condition by broth microdilution method relative to control; assay type: functional; conditions: ATCC 10231, 48 h, read-out: GI; procedure, shortened: as §3
Candida albicans [7] = experiment: Growth inhibition of Candida albicans ATCC 10231 at 62.5 ug/ml incubated for 48 hrs under dark condition by broth microdilution method relative to control; assay type: functional; conditions: ATCC 10231, 48 h, read-out: GI; procedure, shortened: as §3
Candida albicans [8] = experiment: Growth inhibition of Candida albicans ATCC 10231 at 31.25 ug/ml incubated for 48 hrs under dark condition by broth microdilution method relative to control; assay type: functional; conditions: ATCC 10231, 48 h, read-out: GI; procedure, shortened: as §3
Candida albicans [9] = experiment: Growth inhibition of Candida albicans ATCC 10231 at 15.62 ug/ml incubated for 48 hrs under dark condition by broth microdilution method relative to control; assay type: functional; conditions: ATCC 10231, 48 h, read-out: GI; procedure, shortened: as §3
Candida albicans [10] = experiment: Growth inhibition of Candida albicans ATCC 10231 at 7.8 ug/ml incubated for 48 hrs under dark condition by broth microdilution method relative to control; assay type: functional; conditions: ATCC 10231, 48 h, read-out: GI; procedure, shortened: as §3
Candida albicans [11] = experiment: Growth inhibition of Candida albicans ATCC 10231 at 3.4 ug/ml incubated for 48 hrs under dark condition by broth microdilution method relative to control; assay type: functional; conditions: ATCC 10231, 48 h, read-out: GI
Cryptococcus neoformans [12] = experiment: Growth inhibition of Cryptococcus neoformans ATCC 32264 at 250 ug/ml incubated for 48 hrs under dark condition by broth microdilution method relative to control; assay type: functional; conditions: ATCC 32264, 48 h, read-out: GI; procedure, shortened: as §3
Cryptococcus neoformans [13] = experiment: Growth inhibition of Cryptococcus neoformans ATCC 32264 at 125 ug/ml incubated for 48 hrs under dark condition by broth microdilution method relative to control; assay type: functional; conditions: ATCC 32264, 48 h, read-out: GI; procedure, shortened: as §3
Cryptococcus neoformans [14] = experiment: Growth inhibition of Cryptococcus neoformans ATCC 32264 at 62.5 ug/ml incubated for 48 hrs under dark condition by broth microdilution method relative to control; assay type: functional; conditions: ATCC 32264, 48 h, read-out: GI; procedure, shortened: as §3
Cryptococcus neoformans [15] = experiment: Growth inhibition of Cryptococcus neoformans ATCC 32264 at 31.25 ug/ml incubated for 48 hrs under dark condition by broth microdilution method relative to control; assay type: functional; conditions: ATCC 32264, 48 h, read-out: GI; procedure, shortened: as §3
Cryptococcus neoformans [16] = experiment: Growth inhibition of Cryptococcus neoformans ATCC 32264 at 15.62 ug/ml incubated for 48 hrs under dark condition by broth microdilution method relative to control; assay type: functional; conditions: ATCC 32264, 48 h, read-out: GI; procedure, shortened: as §3
Cryptococcus neoformans [17] = experiment: Growth inhibition of Cryptococcus neoformans ATCC 32264 at 7.8 ug/ml incubated for 48 hrs under dark condition by broth microdilution method relative to control; assay type: functional; conditions: ATCC 32264, 48 h, read-out: GI; procedure, shortened: as §3
Cryptococcus neoformans [18] = experiment: Growth inhibition of Cryptococcus neoformans ATCC 32264 at 3.4 ug/ml incubated for 48 hrs under dark condition by broth microdilution method relative to control; assay type: functional; conditions: ATCC 32264, 48 h, read-out: GI
Staphylococcus aureus [19] = experiment: Antibacterial activity against methicillin-sensitive Staphylococcus aureus ATCC 25923 after 24 hrs by resazurin dye based microdilution assay; assay type: functional; conditions: ATCC 25923, 24 h; procedure, shortened: as §1
Staphylococcus aureus [20] = experiment: Antibacterial activity against methicillin-resistant Staphylococcus aureus ATCC 43300 after 24 hrs by resazurin dye based microdilution assay; assay type: functional; conditions: ATCC 43300, 24 h
Procedure, shortened: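 Broth microdilution in Mueller Hinton broth, inoculum 5 × 10^5 – 8 × 10^5. Compound stocks diluted in MHB with 5% DMSO and 0.1% Tween 80. Incubation 24 h at 35-37 °C. MIC is the lowest concentration with visible growth inhibition and/or by resazurin (1 mg/mL) read-out. Gentamicin as control. Run in duplicate, replicated at least three times.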

Staphylococcus aureus [21] = experiment: Antibacterial activity against vancomycin-intermediate Staphylococcus aureus after 24 hrs by resazurin dye based microdilution assay; assay type: functional; procedure, shortened: as §1
Escherichia coli = experiment: Antibacterial activity against Escherichia coli ATCC 25922 after 24 hrs by resazurin dye based microdilution assay; assay type: functional; conditions: ATCC 25922, 24 h; procedure, shortened: as §1
Pseudomonas aeruginosa = experiment: Antibacterial activity against Pseudomonas aeruginosa ATCC 27853 after 24 hrs by resazurin dye based microdilution assay; assay type: functional; conditions: ATCC 27853, 24 h; procedure, shortened: as §1
Neisseria gonorrhoeae = experiment: Antibacterial activity against beta lactamase positive Neisseria gonorrhoeae ATCC 31426 by oxidase test; assay type: functional
Procedure, shortened: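 Agar dilution MIC on GC agar with 1% isovitalex containing increasing compound concentrations. Plates inoculated with about 1×10^4 CFU (5 µL). MIC is the lowest concentration that inhibited growth, with growth confirmed by oxidase test. Run in duplicate, repeated at least three times.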

Plasmodium falciparum = experiment: Antiplasmodial activity against chloroquine-sensitive Plasmodium falciparum 3D7 assessed as reduction in parasitic LDH activity after 48 hrs by Malstat reagent based […] method; assay type: functional; conditions: 3D7, 48 h
Procedure, shortened: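 Unsynchronized P. falciparum 3D7 at 0.5% parasitemia and 1% hematocrit in RPMI with 3% Albumax II. Exposed to 100, 25, 6.25 and 1.56 µg/mL for 48 h at 37 °C under 90% N2/5% CO2/5% O2. After three freeze-thaw cycles, LDH measured with Malstat and NBT/PES, 1 h in the dark, read at 650 nm. IC50 by Probit; triplicate, ≥2 experiments.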

U-937 = experiment: Cytotoxicity against human U937 cells after 72 hrs by MTT assay; assay type: cell-based; conditions: u-937, 72 h
Procedure, shortened: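 Exponentially growing U-937 at 1 × 10^5 cells/mL in RPMI-1640 with 10% FBS were exposed to 200, 50, 12.5 and 3.125 µg/mL for 72 h at 37 °C, 5% CO2. MTT for 3 h, stopped with isopropanol/SDS, formazan read at 570 nm, blank-corrected. LC50 by Probit from % viability against untreated cells. Triplicate, at least two independent experiments.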

Trypanosoma cruzi = experiment: Antitrypanosomal activity against Trypanosoma cruzi Tulahuen intracellular amastigote harboring LacZ infected in human U937 cells after 72 hrs by CPRG/Nonidet reagent based spectrophotometric method; assay type: functional, cell-based; conditions: U-937, 72 h
Procedure, shortened: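 U-937 cells at 2.5 × 10^5 cells/mL in RPMI-1640 with 10% serum and 0.1 µg/mL PMA were infected with β-galactosidase-transfected Tulahuen epimastigotes at 5 parasites per cell. Infected cells were exposed to 50, 12.5, 3.125 and 0.78 µg/mL for 72 h. CPRG (100 uM) and 0.1% Nonidet P-40 were added for 3 h, read at 570 nm. EC50 by Probit. Triplicate, at least two experiments; benznidazole as reference.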

COc1cc(C2=NN(c3ccccc3)C(c3cccc(Nc4ccnc5cc(Cl)ccc45)c3)C2)cc(OC)c1OC (stereo not given)
MIC (Klebsiella pneumoniae [1]): > 1000 µg/mL | MIC (Klebsiella pneumoniae [2]): > 1000 µg/mL | EC50 (Leishmania panamensis): 13.4 µg/mL (≈ 23.7 µM) | MIC50 (Candida albicans [3]): 250 µg/mL (≈ 442 µM) | MIC80 (Candida albicans [3]): ≥ 250 µg/mL | MIC50 (Cryptococcus neoformans [4]): 250 µg/mL (≈ 442 µM) | MIC80 (Cryptococcus neoformans [4]): ≥ 250 µg/mL | inhibition of growth at 250 µg/mL (Candida albicans [5]): 60.5% | inhibition of growth at 125 µg/mL (Candida albicans [6]): 42.3% | inhibition of growth at 62.5 µg/mL (Candida albicans [7]): 23.4% | inhibition of growth at 31.25 µg/mL (Candida albicans [8]): 13.4% | inhibition of growth at 15.62 µg/mL (Candida albicans [9]): 11.6% | inhibition of growth at 7.8 µg/mL (Candida albicans [10]): 6.63% | inhibition of growth at 3.4 µg/mL (Candida albicans [11]): 4.16% | inhibition of growth at 250 µg/mL (Cryptococcus neoformans [12]): 58.6% | inhibition of growth at 125 µg/mL (Cryptococcus neoformans [13]): 18.3% | inhibition of growth at 62.5 µg/mL (Cryptococcus neoformans [14]): 16.2% | inhibition of growth at 31.25 µg/mL (Cryptococcus neoformans [15]): 1.65% | inhibition of growth at 15.62 µg/mL (Cryptococcus neoformans [16]): 0.13% | inhibition of growth at 7.8 µg/mL (Cryptococcus neoformans [17]): 0% | inhibition of growth at 3.4 µg/mL (Cryptococcus neoformans [18]): 0% | MIC (Staphylococcus aureus [19]): > 1000 µg/mL | MIC (Staphylococcus aureus [20]): > 1000 µg/mL | MIC (Staphylococcus aureus [21]): > 1000 µg/mL | MIC (Escherichia coli): > 1000 µg/mL | MIC (Pseudomonas aeruginosa): > 1000 µg/mL | MIC (Neisseria gonorrhoeae): > 1000 µg/mL | EC50 (Plasmodium falciparum): 15.5 µg/mL (≈ 27.4 µM) | LC50 (U-937): > 200 µg/mL | EC50 (Trypanosoma cruzi): 21.6 µg/mL (≈ 38.2 µM)
